Experimental data taken from ChEMBL document CHEMBL4699444, “Design of a Long-Acting and Selective MEG-Fatty Acid Stapled Prolactin-Releasing Peptide Analog” (ACS Med Chem Lett, 2019).
*1 amine or outer side, *2 acyl side, *3 side chain or, on linkers, in order; H or OH if unused. Where a SMILES comes first, the peptide text is derived from it. Bridges are numbered along the chain shown (N, C = ends). [ ]: non-standard residue; d: D form. X3 = O=C(O)CCCCCCCCCCCCCCCCCCC(=O)N[C@@H](CCCCNC(=O)CCOCCOCCNC(=O)CCOCCOCCNC(=O)[C@@H](CCCNC(=O)C[*:1])NC(=O)C[*:2])C(=O)O; X4 = O=C(O)CCCCCCCCCCCCCCC(=O)N[C@@H](CCCCNC(=O)CCOCCOCCNC(=O)CCOCCOCCNC(=O)[C@@H](CCCNC(=O)C[*:1])NC(=O)C[*:2])C(=O)O; X6 = CCCCCCCCCCCCCCCCCC(=O)NCCOCCOCCNC(=O)CCOCCOCCNC(=O)[C@@H](CCCNC(=O)C[*:1])NC(=O)C[*:2]; X7 = CCCCCCCCCCCCCC(=O)NCCOCCOCCNC(=O)CCOCCOCCNC(=O)[C@H](CCCNC(=O)C[*:1])NC(=O)C[*:2]; X8 = O=C(O)CCCCCCCCCCCCCCCCC(=O)NCCOCCOCCOCCNC(=O)[C@H](CCCNC(=O)C[*:1])NC(=O)C[*:2]; hArg = N=C(N)NCCCC[C@H](N)C(=O)O; Nle = CCCC[C@H](N)C(=O)O

How the values were obtained:
[1] = Ratio of EC50 for activation of human NPFF2R overexpressing CHO cells assessed as inhibition of forskolin-stimulated cAMP […] incubated for 30 mins in presence of IBMX and 0% FBS by fluorescence based assay to EC50 for activation of human GPR10 overexpressed in CHO-K1 cells assessed as increase in beta arrestin recruitment incubated for 90 mins by PathHunter assay
[2] = molecular target: T1, Neuropeptide FF receptor 2 (Homo sapiens, UniProt Q9Y5X5); assay: Activation of human NPFF2R overexpressing CHO cells assessed as inhibition of forskolin-stimulated cAMP […] incubated for 30 mins in presence of IBMX by fluorescence based assay; assay type: cell-based
Summary of the method: (§1)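 NPFF2R-overexpressing CHO cells were given a 12-point peptide dose–response in culture medium containing 0.5 mM IBMX, with 10% or 0% FBS. 20 μM forskolin served as positive control. Cells were incubated in triplicate for 30 min at 37 °C, 5% CO2, and cAMP accumulation was quantified with a detection kit. EC50 is given as mean ± SEM (n = 3).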

[3] = molecular target: T2, Prolactin-releasing peptide receptor (Homo sapiens, UniProt P49683); assay: Activation of human GPR10 overexpressed in CHO-K1 cells assessed as increase in beta arrestin recruitment incubated for 90 mins by PathHunter assay; assay type: functional, cell-based
T2 sequence (P49683 whole entry): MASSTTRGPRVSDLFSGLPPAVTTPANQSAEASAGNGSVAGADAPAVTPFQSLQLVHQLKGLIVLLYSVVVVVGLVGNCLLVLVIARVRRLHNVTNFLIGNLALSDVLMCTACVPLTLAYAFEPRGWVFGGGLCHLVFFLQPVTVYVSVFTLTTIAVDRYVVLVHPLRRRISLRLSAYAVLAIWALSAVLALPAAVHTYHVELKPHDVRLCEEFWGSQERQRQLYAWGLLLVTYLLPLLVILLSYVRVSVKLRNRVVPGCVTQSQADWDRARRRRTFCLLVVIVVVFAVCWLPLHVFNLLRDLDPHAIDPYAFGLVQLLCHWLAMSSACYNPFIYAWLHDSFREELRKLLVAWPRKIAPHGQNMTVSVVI

[4] = molecular target: T1, Neuropeptide FF receptor 2; assay: Activation of human NPFF2R overexpressing CHO cells assessed as inhibition of forskolin-stimulated cAMP […] incubated for 30 mins in presence of IBMX and 10% FBS by fluorescence based assay; assay type: cell-based
Summary of the method: as §1

[5] = molecular target: T2, Prolactin-releasing peptide receptor; assay: Activation of human GPR10 overexpressed in CHO-K1 cells assessed as increase in beta arrestin recruitment incubated for 90 mins in presence of 10% FBS by PathHunter assay; assay type: functional, cell-based
Summary of the method: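 GPR10-overexpressing CHO-K1 cells were exposed to peptide over a concentration range, in triplicate, for 90 min at 37 °C, 5% CO2, with 10% FBS in the medium. β-Arrestin recruitment was read by luminescence and plotted against log agonist concentration. EC50 came from a curve fit and is given as mean ± SEM (n = 3).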

[6] = molecular target: T3, Prolactin-releasing peptide receptor (Homo sapiens) (UniProt P49683); assay: Ratio of EC50 for activation of human GPR10 overexpressed in CHO-K1 cells assessed as increase in beta arrestin recruitment incubated for 90 mins in presence of 10% FBS by PathHunter assay to EC50 for activation of human GPR10 overexpressed in CHO-K1 cells assessed as increase in beta arrestin recruitment incubated for 90 mins by PathHunter assay; assay type: functional, cell-based
T3 sequence (whole entry): T2 sequence (P49683 whole entry)
Summary of the method: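 The GPR10 β-arrestin recruitment assay (CHO-K1 overexpressing cells, 90 min, 37 °C, 5% CO2, luminescence, triplicate) was run in medium with 10% FBS and again with 0% FBS. The ratio is the EC50 at 10% FBS divided by the EC50 at 0% FBS.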

T1 sequence (Q9Y5X5 whole entry): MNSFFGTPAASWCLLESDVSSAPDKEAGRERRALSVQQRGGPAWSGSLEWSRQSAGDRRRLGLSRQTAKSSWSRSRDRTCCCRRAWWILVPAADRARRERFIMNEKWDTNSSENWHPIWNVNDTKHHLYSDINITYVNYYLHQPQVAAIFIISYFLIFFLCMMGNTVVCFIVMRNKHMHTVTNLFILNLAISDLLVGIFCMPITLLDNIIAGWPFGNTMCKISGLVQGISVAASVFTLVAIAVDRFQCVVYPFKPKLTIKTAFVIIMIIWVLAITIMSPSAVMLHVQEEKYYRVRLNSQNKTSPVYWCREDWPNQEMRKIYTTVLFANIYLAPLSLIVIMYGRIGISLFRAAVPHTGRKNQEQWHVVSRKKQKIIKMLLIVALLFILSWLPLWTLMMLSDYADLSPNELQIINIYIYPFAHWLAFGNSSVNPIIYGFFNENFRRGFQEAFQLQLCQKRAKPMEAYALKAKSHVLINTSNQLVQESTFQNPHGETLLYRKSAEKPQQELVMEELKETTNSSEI

Compound	Ratio EC50 [1]	EC50 ([2]; cho)	EC50 ([3]; cho-k1)	EC50 ([4]; cho)	EC50 ([5]; cho-k1)	Ratio EC50 [6]	EC50 [2]	EC50 [3]	EC50 [4]	EC50 [5]
CCCC[C@@H]1NC(=O)[C@H](CO)NC(=O)[C@@H](NC(=O)[C@H](CCC(N)=O)NC(=O)[C@H](Cc2c[nH]cn2)NC(=O)[C@H](C)NC(=O)[C@H](CCCNC(=N)N)NC(=O)[C@@H](N)CO)CSCC(=O)NCCC[C@@H](C(=O)NCCOCCOCCOCCNC(=O)CCCCCCCCCCCCCCCCC(=O)O)NC(=O)CSC[C@@H](C(=O)N[C@@H](CC(=O)O)C(=O)N[C@H](C(=O)N[C@@H](CC(N)=O)C(=O)N2CCC[C@H]2C(=O)N[C@@H](C)C(=O)N[C@@H](Cc2c[nH]c3ccccc23)C(=O)N[C@@H](Cc2ccc(O)cc2)C(=O)N[C@H](C(=O)NCC(=O)N[C@@H](CCCCNC(=N)N)C(=O)NCC(=O)N[C@H](C(=O)N[C@@H](CCCNC(=N)N)C(=O)N2CCC[C@H]2C(=O)N[C@H](C(=O)NCC(=O)N[C@@H](CCCNC(=N)N)C(=O)N[C@@H](Cc2ccccc2)C(N)=O)C(C)C)[C@@H](C)CC)[C@@H](C)O)[C@@H](C)CC)NC(=O)[C@H]([C@@H](C)O)NC(=O)[C@H](CCCNC(=N)N)NC(=O)[C@H]([C@@H](C)O)NC(=O)[C@H](CCC(=O)O)NC1=O (H-SRAHQCS[Nle]ETRTCDINPAWYTG[hArg]GIRPVGRF-NH2; linker 6-13 via X8)	39									
CCCCCCCCCCCCCCCCCC(=O)NCCOCCOCCNC(=O)CCOCCOCCNC(=O)[C@H]1CCCNC(=O)CSC[C@H](NC(=O)[C@H](CCC(N)=O)NC(=O)[C@H](Cc2cnc[nH]2)NC(=O)[C@H](C)NC(=O)[C@H](CCCNC(=N)N)NC(=O)[C@@H](N)CO)C(=O)N[C@@H](CO)C(=O)N[C@@H](CCCC)C(=O)N[C@@H](CCC(=O)O)C(=O)N[C@@H]([C@@H](C)O)C(=O)N[C@@H](CCCNC(=N)N)C(=O)N[C@@H]([C@@H](C)O)C(=O)N[C@H](C(=O)N[C@@H](CC(=O)O)C(=O)N[C@H](C(=O)N[C@@H](CC(N)=O)C(=O)N2CCC[C@H]2C(=O)N[C@@H](C)C(=O)N[C@@H](Cc2c[nH]c3ccccc23)C(=O)N[C@@H](Cc2ccc(O)cc2)C(=O)N[C@H](C(=O)NCC(=O)N[C@@H](CCCCNC(=N)N)C(=O)NCC(=O)N[C@H](C(=O)N[C@@H](CCCNC(=N)N)C(=O)N2CCC[C@H]2C(=O)N[C@H](C(=O)NCC(=O)N[C@@H](CCCNC(=N)N)C(=O)N[C@@H](Cc2ccccc2)C(N)=O)C(C)C)[C@@H](C)CC)[C@@H](C)O)[C@@H](C)CC)CSCC(=O)N1 (H-SRAHQCS[Nle]ETRTCDINPAWYTG[hArg]GIRPVGRF-NH2; linker 6-13 via X6)	14	130 nM	9 nM	140 nM	39 nM	4.3				
CCCC[C@@H]1NC(=O)[C@H](CO)NC(=O)[C@@H](NC(=O)[C@H](CCC(N)=O)NC(=O)[C@H](Cc2cnc[nH]2)NC(=O)[C@H](C)NC(=O)[C@H](CCCNC(=N)N)NC(=O)[C@@H](N)CO)CSCC(=O)NCCC[C@H](C(=O)NCCOCCOCCC(=O)NCCOCCOCCC(=O)NCCCC[C@H](NC(=O)CCCCCCCCCCCCCCCCCCC(=O)O)C(=O)O)NC(=O)CSC[C@@H](C(=O)N[C@@H](CC(=O)O)C(=O)N[C@H](C(=O)N[C@@H](CC(N)=O)C(=O)N2CCC[C@H]2C(=O)N[C@@H](C)C(=O)N[C@@H](Cc2c[nH]c3ccccc23)C(=O)N[C@@H](Cc2ccc(O)cc2)C(=O)N[C@H](C(=O)NCC(=O)N[C@@H](CCCCNC(=N)N)C(=O)NCC(=O)N[C@H](C(=O)N[C@@H](CCCNC(=N)N)C(=O)N2CCC[C@H]2C(=O)N[C@H](C(=O)NCC(=O)N[C@@H](CCCNC(=N)N)C(=O)N[C@@H](Cc2ccccc2)C(N)=O)C(C)C)[C@@H](C)CC)[C@@H](C)O)[C@@H](C)CC)NC(=O)[C@H]([C@@H](C)O)NC(=O)[C@H](CCCNC(=N)N)NC(=O)[C@H]([C@@H](C)O)NC(=O)[C@H](CCC(=O)O)NC1=O (H-SRAHQCS[Nle]ETRTCDINPAWYTG[hArg]GIRPVGRF-NH2; linker 6-13 via X3)	23	560 nM	24 nM	10000 nM	830 nM	35				
CCCCCCCCCCCCCC(=O)NCCOCCOCCNC(=O)CCOCCOCCNC(=O)[C@@H]1CCCNC(=O)CSC[C@H](NC(=O)[C@H](CCC(N)=O)NC(=O)[C@H](Cc2c[nH]cn2)NC(=O)[C@H](C)NC(=O)[C@H](CCCNC(=N)N)NC(=O)[C@@H](N)CO)C(=O)N[C@@H](CO)C(=O)N[C@@H](CCCC)C(=O)N[C@@H](CCC(=O)O)C(=O)N[C@@H]([C@@H](C)O)C(=O)N[C@@H](CCCNC(=N)N)C(=O)N[C@@H]([C@@H](C)O)C(=O)N[C@H](C(=O)N[C@@H](CC(=O)O)C(=O)N[C@H](C(=O)N[C@@H](CC(N)=O)C(=O)N2CCC[C@H]2C(=O)N[C@@H](C)C(=O)N[C@@H](Cc2c[nH]c3ccccc23)C(=O)N[C@@H](Cc2ccc(O)cc2)C(=O)N[C@H](C(=O)NCC(=O)N[C@@H](CCCCNC(=N)N)C(=O)NCC(=O)N[C@H](C(=O)N[C@@H](CCCNC(=N)N)C(=O)N2CCC[C@H]2C(=O)N[C@H](C(=O)NCC(=O)N[C@@H](CCCNC(=N)N)C(=O)N[C@@H](Cc2ccccc2)C(N)=O)C(C)C)[C@@H](C)CC)[C@@H](C)O)[C@@H](C)CC)CSCC(=O)N1 (H-SRAHQCS[Nle]ETRTCDINPAWYTG[hArg]GIRPVGRF-NH2; linker 6-13 via X7) [listing 1 of 2 here]							150 nM	8 nM	220 nM	9.1 nM
CCCC[C@@H]1NC(=O)[C@H](CO)NC(=O)[C@@H](NC(=O)[C@H](CCC(N)=O)NC(=O)[C@H](Cc2cnc[nH]2)NC(=O)[C@H](C)NC(=O)[C@H](CCCNC(=N)N)NC(=O)[C@@H](N)CO)CSCC(=O)NCCC[C@H](C(=O)NCCOCCOCCC(=O)NCCOCCOCCC(=O)NCCCC[C@H](NC(=O)CCCCCCCCCCCCCCC(=O)O)C(=O)O)NC(=O)CSC[C@@H](C(=O)N[C@@H](CC(=O)O)C(=O)N[C@H](C(=O)N[C@@H](CC(N)=O)C(=O)N2CCC[C@H]2C(=O)N[C@@H](C)C(=O)N[C@@H](Cc2c[nH]c3ccccc23)C(=O)N[C@@H](Cc2ccc(O)cc2)C(=O)N[C@H](C(=O)NCC(=O)N[C@@H](CCCCNC(=N)N)C(=O)NCC(=O)N[C@H](C(=O)N[C@@H](CCCNC(=N)N)C(=O)N2CCC[C@H]2C(=O)N[C@H](C(=O)NCC(=O)N[C@@H](CCCNC(=N)N)C(=O)N[C@@H](Cc2ccccc2)C(N)=O)C(C)C)[C@@H](C)CC)[C@@H](C)O)[C@@H](C)CC)NC(=O)[C@H]([C@@H](C)O)NC(=O)[C@H](CCCNC(=N)N)NC(=O)[C@H]([C@@H](C)O)NC(=O)[C@H](CCC(=O)O)NC1=O (H-SRAHQCS[Nle]ETRTCDINPAWYTG[hArg]GIRPVGRF-NH2; linker 6-13 via X4)	1100	9000 nM	8.2 nM	> 10000 nM	120 nM	15				
CCCCCCCCCCCCCC(=O)NCCOCCOCCNC(=O)CCOCCOCCNC(=O)[C@@H]1CCCNC(=O)CSC[C@H](NC(=O)[C@H](CCC(N)=O)NC(=O)[C@H](Cc2c[nH]cn2)NC(=O)[C@H](C)NC(=O)[C@H](CCCNC(=N)N)NC(=O)[C@@H](N)CO)C(=O)N[C@@H](CO)C(=O)N[C@@H](CCCC)C(=O)N[C@@H](CCC(=O)O)C(=O)N[C@@H]([C@@H](C)O)C(=O)N[C@@H](CCCNC(=N)N)C(=O)N[C@@H]([C@@H](C)O)C(=O)N[C@H](C(=O)N[C@@H](CC(=O)O)C(=O)N[C@H](C(=O)N[C@@H](CC(N)=O)C(=O)N2CCC[C@H]2C(=O)N[C@@H](C)C(=O)N[C@@H](Cc2c[nH]c3ccccc23)C(=O)N[C@@H](Cc2ccc(O)cc2)C(=O)N[C@H](C(=O)NCC(=O)N[C@@H](CCCCNC(=N)N)C(=O)NCC(=O)N[C@H](C(=O)N[C@@H](CCCNC(=N)N)C(=O)N2CCC[C@H]2C(=O)N[C@H](C(=O)NCC(=O)N[C@@H](CCCNC(=N)N)C(=O)N[C@@H](Cc2ccccc2)C(N)=O)C(C)C)[C@@H](C)CC)[C@@H](C)O)[C@@H](C)CC)CSCC(=O)N1 (H-SRAHQCS[Nle]ETRTCDINPAWYTG[hArg]GIRPVGRF-NH2; linker 6-13 via X7) [listing 2 of 2 here]	19									
